UCH37 inh – blocks the human deubiquitinase UCH37. Q9Y5K5. purified proteasome/UCH37, Ub-AMC cleavage fluorescence. inhibition, % (no concentration beside the values). actives 0.33% (n = 330,000);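 active = mean inhibition over replicate wells above about 20%, limit read from the data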;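 also: 0% = compound-free wells with enzyme and 100% = wells lacking proteasome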
Target sequence (Q9Y5K5 whole entry, looked up): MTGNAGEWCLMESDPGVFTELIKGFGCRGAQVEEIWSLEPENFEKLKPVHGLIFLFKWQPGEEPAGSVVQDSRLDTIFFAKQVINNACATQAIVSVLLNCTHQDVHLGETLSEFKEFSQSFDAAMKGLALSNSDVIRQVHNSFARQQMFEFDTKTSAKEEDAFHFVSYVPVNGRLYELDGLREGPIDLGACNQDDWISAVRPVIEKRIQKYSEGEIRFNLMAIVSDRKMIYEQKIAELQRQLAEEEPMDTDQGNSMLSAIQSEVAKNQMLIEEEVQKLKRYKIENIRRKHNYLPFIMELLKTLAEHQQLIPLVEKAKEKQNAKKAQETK
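Material: human UCH37 enzyme supplied as purified proteasome complex. Measure: % inhibition of Ub-AMC cleavage fluorescence. Medium: pH 7.4 Tris-HCl (50 mM) with ovalbumin, ATP-MgCl2, DTT. Times: 30 min preincubation with enzyme, 25 min cleavage at room temperature. Detection: AMC fluorescence intensity at 355/460 nm.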
SENP1 inh – blocks the human SENP1 SUMO protease catalytic domain; inhibition, % at 10 µM; recombinant SENP1 catalytic domain, CyPet-SUMO1-YPet FRET cleavage; AID 624204; actives 0.21% (n = 360,000); Q9P0U3;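 active = inhibition at least 30% at 10 µM, raw YFP signal under a set limit, fluorescence ratio 0.5 to 1.5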;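 also: 0% = enzyme with DMSO and 100% = no enzyme wells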
Target sequence (Q9P0U3 419-644 limits assumed): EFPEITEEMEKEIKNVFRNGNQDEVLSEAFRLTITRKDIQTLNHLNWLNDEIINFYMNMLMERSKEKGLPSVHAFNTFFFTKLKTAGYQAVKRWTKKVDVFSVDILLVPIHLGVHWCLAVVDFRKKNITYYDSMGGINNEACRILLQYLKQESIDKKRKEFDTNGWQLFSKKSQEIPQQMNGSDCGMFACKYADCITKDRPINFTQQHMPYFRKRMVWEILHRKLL
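System: Recombinant human SENP1 catalytic domain, His6-tagged | Incubation: Enzyme reaction for 50 min at room temperature, dark | Medium: Tris pH 8 with BME, BSA, NP40 and catalase | Also added: 25 nM SUMO1 FRET substrate | Compound: 10 µM single point, 0.5% DMSO | Measured by: FRET fluorescence in CFP and YFP emission channels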
ATG4B inh – blocks human ATG4B protease cleavage of LC3 substrate. Q9Y4P1. ATG4B cleavage of LC3-PLA2, NBD-HPC fluorescence, 1 h. inhibition, % at 8.33 µM. actives 0.51% (n = 340,000). AID 504462; in the data active = inhibition above about 40%
NR3A LBD binder – NR3A (human) ligand-binding domain modulation; NR3A LBD differential scanning fluorimetry, Tm shift; 0% = protein alone, 100% = glycine-bound protein; Tm shift relative to glycine control, % at 25 µM; actives 2.5% (n = 340,000); AID 1259313;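 active = melting temperature shift of at least 10% of the positive control shift, at one fixed dose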
NadD block – inhibitors of Staphylococcus aureus NadD; purified NadD enzyme, colorimetric absorbance read-out; inhibition, % at 20 µM; actives 0.78% (n = 360,000); in the data active = inhibition above about 26%
Starred values were filed as active, the others as inactive; · = no result shown. Compounds with a hit are over-represented: about 3.6% of the library has one in this group of screens.

SMILES	UCH37 inh	SENP1 inh	ATG4B inh	NR3A LBD binder	NadD block
ON=Cc1ccccc1OCc1ccc(Cl)cc1	2	·	·	·	·
O=C(CCN1CCOCC1)N1CCc2c([nH]c3ccccc23)C1c1cccc(Cl)c1 (stereo not drawn)	23*	-10	17	-3	3
Nc1nonc1-n1nnc(C(=O)N/N=C/c2cccs2)c1CSc1ccccc1	·	1	-12	37*	3
Cc1cccc(C)c1NC(=O)CN(C)C(=O)c1ccc(NS(=O)(=O)c2ccc3[nH]c(=O)[nH]c3c2)cc1	1	1	0	13*	2
Oc1oc(-c2cccc3ccccc23)nc1C=Nc1nccs1	9	·	·	·	·
Cn1cccc1C=NNC(=O)CSc1nc2ccccc2[nH]1	5	·	·	·	·
Cc1ccc(C(=O)NNC(=O)C2CCN(S(=O)(=O)c3ccc(Cl)cc3)CC2)cc1	-1	2	3	-3	-3
O=C(Nc1ccc2ccccc2c1)c1cccc(F)c1	-5	3	-2	20*	-7
OC(COc1ccc2ccccc2c1Br)Cn1cnc(-c2ccccc2)c1 (stereo not drawn)	1	-1	-33	14*	-2
CC1(c2nnc(-c3cccc(Cl)c3)o2)CC(c2cccc(Cl)c2)=NO1 (stereo not drawn)	0	-2	-7	-4	-7
CC(=O)NS(=O)(=O)c1ccc(NC(=O)C(Sc2ccccc2)c2ccccc2)cc1 (stereo not drawn)	2	0	-3	-17	-10
Oc1ccc(Cl)cc1/C=C/c1ccc2cccc(O)c2n1	3	75	13	30*	3
COc1ccc(/C=C2/SC(=O)N(CC(O)Cn3c4ccccc4c4ccccc43)C2=O)cc1 (stereo not drawn)	4	2	0	13*	19
Cc1ccc(C(=O)Nc2nc(C)c(C(=O)Nc3ccc4c(c3)CCC4)s2)cc1	2	-26	6	19*	16
O=C(Nc1nc(-c2ccccc2)ns1)c1cccs1	3	0	0	19*	-4
COc1ccc(S(=O)(=O)N2CCCCCC2)cc1C(=O)Nc1cccc(C)n1	4	0	7	23*	-2
CCc1ccc(-c2cc(C(=O)NN=Cc3ccco3)[nH]n2)cc1	0	·	·	·	·
O=C(Nc1ccc(NC(=O)c2ccccc2F)cc1)c1cccs1	-7	1	2	22*	-3
CC(C)c1c(C(=O)NN=Cc2ccc(C(F)(F)F)cc2)nnn1-c1nonc1N	5	·	·	·	·
CCN(CC)CCN(C(=O)c1ccc(S(=O)(=O)N(CC)c2ccccc2)cc1)c1nc2c(OC)ccc(OC)c2s1	3	2	-5	12*	1
O=C1C2=C(c3ccccc31)[N+](=O)[C@@H]1CCCC[C@@H]1N2[O-]	26*	3	-9	0	-4
O=C(Nc1nnc(CSCc2ccc(F)cc2)s1)c1ccc([N+](=O)[O-])cc1	3	2	-6	-2	1
CCC(=O)NC(c1ccc(C)cc1)c1cc(Cl)c2cccnc2c1O (stereo not drawn)	1	10	-6	-27	8
N#CCC(=O)N/N=C/c1cn(Cc2ccc(Cl)cc2Cl)c2ccccc12	·	1	-13	24*	17
COc1ccc(C=O)cc1COc1ccccc1F	2	-4	8	1	-1
SMILES	UCH37 inh	SENP1 inh	ATG4B inh	NR3A LBD binder	NadD block
CCc1ccc(-c2csc(-c3c[nH]c4ccccc34)n2)cc1	-5	-4	20	39*	5
COc1ccc(NS(=O)(=O)c2ccc3nc(COc4ccc(Cl)c(C)c4)[nH]c3c2)cc1	1	-2	5	29*	23
CC(C)(C)c1csc(NC(=O)c2cccs2)n1	-1	3	1	-1	-1
COc1cc(/C=C(\CC(=O)O)c2nc3ccccc3s2)cc(OC)c1O	-9	57*	-8	2	2
CC(SCc1ccccc1)C(=O)NN=Cc1ccc2c(c1)OCO2 (stereo not drawn)	1	·	·	·	·
O=C(NCc1cccs1)c1cc2c(s1)CS(=O)(=O)C2	1	0	-2	15*	-4
Cc1ccc(C=NN2C(=S)SC(C)(C)C2N(O)C(=O)Nc2ccc([N+](=O)[O-])cc2)cc1 (stereo not drawn)	8	·	·	·	·
CC1(C)OC(c2ccccc2)=C/C(=C\C=N\NC(=O)c2ccncc2)O1	·	6	-2	-3	8
COCCn1c(C)cc(C=NNC(=O)c2cc3ccccc3cc2O)c1C	0	·	·	·	·
NS(=O)(=O)c1ccc(N/N=C/c2ccncc2)cc1	·	1	-9	-35	3
CCCc1nnc(NS(=O)(=O)c2ccc(OC)cc2)s1	·	1	-7	10*	3
COc1cccc(Cn2c(=S)[nH]c3ccc(N4CCOCC4)cc3c2=O)c1	-135	-46	14	22*	5
CC(=O)N1CCc2cc(N=NC3=C(O)CCCC3=O)ccc21	18	47*	-1	-1	-7
O=C(c1ccccc1)c1ccc2nc(-c3ccc(NC(=O)c4ccccc4F)cc3)[nH]c2c1	-2	-1	-8	18*	27
Cc1ccc(C(=O)Nc2sc(C)c(C)c2C(=O)c2ccccc2)cc1	4	1	-7	20*	-4
O=C(N/N=C/c1ccncc1)c1cccc(NC(=O)c2ccc(Cl)cc2)c1	·	2	-1	26*	4
COc1ccc2oc(=NO)c(C(=O)Nc3ccc(C)cc3)cc2c1	1	·	·	·	·
CCC(=O)/C=C1/Sc2ccccc2N1CC	22*	-23	-4	-3	0
COc1ccc(CSCC(=O)NN=Cc2ccc(OCC(=O)NCc3ccco3)cc2)cc1	-2	·	·	·	·
CC(C)COc1ccc(C(=NO)c2ccccc2)cc1	3	·	·	·	·
O/N=C\c1ccc2noc(-c3ccc(Cl)cc3)c2c1	·	-13	5	32*	-5
N#Cc1ccc(N=c2ssnc2Cl)cc1	6	1	-5	23*	20
O=C(CNc1cccc(Cl)c1)NNC(=S)NCc1ccccc1	4	3	-6	-8	-2
O=C(Nc1ccc(Nc2ccccc2)cc1)c1ccc(F)cc1	·	1	-3	15*	-4
N#Cc1c(N=Cc2ccco2)sc2c1CCC2	2	·	·	·	·
SMILES	UCH37 inh	SENP1 inh	ATG4B inh	NR3A LBD binder	NadD block
CC(=NNC(=O)c1ccccc1)c1ccc(N2CCCCC2)cc1	-51	·	·	·	·
O=C(Nc1cccc(NC(=O)c2cccs2)c1)c1ccc(Br)cc1	·	0	8	13*	-5
CCc1ccccc1NC(=O)C1C(c2ccccc2)C1(Cl)Cl (stereo not drawn)	0	2	10	-7	-10
O=C(NCCN1C(=O)S/C(=C\c2ccccc2)C1=O)C1CCN(S(=O)(=O)c2cccs2)CC1	-8	1	-5	15*	0
CC(CC(=O)NCc1ccco1)=NNC(=O)Cc1ccccc1	-4	·	·	·	·
N#C/C(=C/c1ccc(N2CCCC2)c([N+](=O)[O-])c1)c1nc2ccccc2[nH]1	8	-52	1	12*	36*
O=C(CCC1CCCC1)NCCS(=O)(=O)N1CCN(c2ccc(F)cc2)CC1	1	0	-5	2	-6
COc1ccc(NC(=O)c2cc(S(=O)(=O)N3CCCCC3)c[nH]2)cc1Cl	0	1	9	25*	0
CCC/C(=C1/c2ccccc2C(=O)N1c1ccccc1)c1ccc2[nH]ccc2c1	-4	-3	10	13*	12
COc1ccccc1C(=O)N/C(=N\c1nc(C)cc(C)n1)Nc1ccccc1	4	·	·	·	·
